From ChEMBL document CHEMBL1914423, “New imidazo[2,1-b]thiazole derivatives: synthesis, in vitro anticancer evaluation, and in silico studies” (Eur J Med Chem, 2011)

These compounds were tested on CCRF-CEM (assay: Anticancer activity against human CCRF-CEM cells assessed as cell growth at 10^-5 M after 48 hrs by SRB assay). Settings: read-out: Activity.
Format: functional
Summary of the method: (§1)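 NCI-60 single-dose screen at one concentration. Cells grown in RPMI 1640 with 5% FBS and 2 mM L-glutamine, plated at 5000–40,000 cells/well, and pre-incubated 24 h at 37 °C in 5% CO2 before DMSO-dissolved drug was added. Cells fixed with TCA, SRB-stained, absorbance read at 515 nm. Percent growth calculated against time-zero and untreated control plates.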

SMILES | growth at 10 µM [%]
O=C(NCCNc1nccc(-c2c(-c3cccc(O)c3)nc3sccn23)n1)Nc1cccc(C(F)(F)F)c1 | 23.1

The compounds below were run on RPMI-8226 (assay: Anticancer activity against human RPMI8226 cells assessed as cell growth at 10^-5 M after 48 hrs by SRB assay). Settings: RPMI-8226, 48 h, read-out: Activity.
Format: functional

SMILES | growth at 10 µM [%]
O=C(NCCNc1nccc(-c2c(-c3cccc(O)c3)nc3sccn23)n1)Nc1cccc(C(F)(F)F)c1 | -4.81

What follows are compounds tested on EKVX (assay: Anticancer activity against human EKVX cells assessed as cell growth at 10^-5 M after 48 hrs by SRB assay). Settings: read-out: Activity.
Format: functional
Summary of the method: as §1

SMILES | growth at 10 µM [%]
O=C(NCCNc1nccc(-c2c(-c3cccc(O)c3)nc3sccn23)n1)Nc1cccc(C(F)(F)F)c1 | 91.2

What follows are compounds tested on HOP-62 (assay: Anticancer activity against human HOP62 cells assessed as cell growth at 10^-5 M after 48 hrs by SRB assay). Settings: HOP-62, 48 h, read-out: Activity.
Format: functional
Summary of the method: as §1

SMILES | growth at 10 µM [%]
O=C(NCCNc1nccc(-c2c(-c3cccc(O)c3)nc3sccn23)n1)Nc1cccc(C(F)(F)F)c1 | 83.5

What follows are compounds tested on HOP-92 (assay: Anticancer activity against human HOP92 cells assessed as cell growth at 10^-5 M after 48 hrs by SRB assay). Settings: HOP-92, 48 h, read-out: Activity.
Format: functional
Summary of the method: as §1

SMILES | growth at 10 µM [%]
O=C(NCCNc1nccc(-c2c(-c3cccc(O)c3)nc3sccn23)n1)Nc1cccc(C(F)(F)F)c1 | 54.5

Each compound was assayed on NCI-H226 (assay: Anticancer activity against human NCI-H226 cells assessed as cell growth at 10^-5 M after 48 hrs by SRB assay). Settings: NCI-H226, 48 h, read-out: Activity.
Format: functional

SMILES | growth at 10 µM [%]
O=C(NCCNc1nccc(-c2c(-c3cccc(O)c3)nc3sccn23)n1)Nc1cccc(C(F)(F)F)c1 | 97

Each compound was assayed on NCI-H23 (assay: Anticancer activity against human NCI-H23 cells assessed as cell growth at 10^-5 M after 48 hrs by SRB assay). Settings: NCI-H23, 48 h, read-out: Activity.
Format: functional

SMILES | growth at 10 µM [%]
O=C(NCCNc1nccc(-c2c(-c3cccc(O)c3)nc3sccn23)n1)Nc1cccc(C(F)(F)F)c1 | 96.2

Each compound was assayed on NCI-H322M (assay: Anticancer activity against human NCI-H322M cells assessed as cell growth at 10^-5 M after 48 hrs by SRB assay). Settings: read-out: Activity.
Format: functional

SMILES | growth at 10 µM [%]
O=C(NCCNc1nccc(-c2c(-c3cccc(O)c3)nc3sccn23)n1)Nc1cccc(C(F)(F)F)c1 | 76.8

What follows are compounds tested on NCI-H522 (assay: Anticancer activity against human NCI-H522 cells assessed as cell growth at 10^-5 M after 48 hrs by SRB assay). Settings: NCI-H522, 48 h, read-out: Activity.
Format: functional

SMILES | growth at 10 µM [%]
O=C(NCCNc1nccc(-c2c(-c3cccc(O)c3)nc3sccn23)n1)Nc1cccc(C(F)(F)F)c1 | -5.9

These compounds were tested on HCT-116 (assay: Anticancer activity against human HCT116 cells assessed as cell growth at 10^-5 M after 48 hrs by SRB assay). Settings: HCT-116, 48 h, read-out: Activity.
Format: functional
Summary of the method: as §1

SMILES | growth at 10 µM [%]
O=C(NCCNc1nccc(-c2c(-c3cccc(O)c3)nc3sccn23)n1)Nc1cccc(C(F)(F)F)c1 | 56.8

What follows are compounds tested on HCT-15 (assay: Anticancer activity against human HCT15 cells assessed as cell growth at 10^-5 M after 48 hrs by SRB assay). Settings: HCT-15, 48 h, read-out: Activity.
Format: functional
Summary of the method: as §1

SMILES | growth at 10 µM [%]
O=C(NCCNc1nccc(-c2c(-c3cccc(O)c3)nc3sccn23)n1)Nc1cccc(C(F)(F)F)c1 | 84.7

The compounds below were run on HT-29 (assay: Anticancer activity against human HT-29 cells assessed as cell growth at 10^-5 M after 48 hrs by SRB assay). Settings: HT-29, 48 h, read-out: Activity.
Format: functional
Summary of the method: as §1

SMILES | growth at 10 µM [%]
O=C(NCCNc1nccc(-c2c(-c3cccc(O)c3)nc3sccn23)n1)Nc1cccc(C(F)(F)F)c1 | 38.9

The compounds below were run on KM12 (assay: Anticancer activity against human KM12 cells assessed as cell growth at 10^-5 M after 48 hrs by SRB assay). Settings: KM12, 48 h, read-out: Activity.
Format: functional
Summary of the method: as §1

SMILES | growth at 10 µM [%]
O=C(NCCNc1nccc(-c2c(-c3cccc(O)c3)nc3sccn23)n1)Nc1cccc(C(F)(F)F)c1 | 14.1

The compounds below were run on SF-268 (assay: Anticancer activity against human SF268 cells assessed as cell growth at 10^-5 M after 48 hrs by SRB assay). Settings: SF-268, 48 h, read-out: Activity.
Format: functional

SMILES | growth at 10 µM [%]
O=C(NCCNc1nccc(-c2c(-c3cccc(O)c3)nc3sccn23)n1)Nc1cccc(C(F)(F)F)c1 | 26.2

These compounds were tested on SF-539 (assay: Anticancer activity against human SF539 cells assessed as cell growth at 10^-5 M after 48 hrs by SRB assay). Settings: SF-539, 48 h, read-out: Activity.
Format: functional

SMILES | growth at 10 µM [%]
O=C(NCCNc1nccc(-c2c(-c3cccc(O)c3)nc3sccn23)n1)Nc1cccc(C(F)(F)F)c1 | 98.5

These compounds were tested on SNB-75 (assay: Anticancer activity against human SNB75 cells assessed as cell growth at 10^-5 M after 48 hrs by SRB assay). Settings: SNB-75, 48 h, read-out: Activity.
Format: functional
Summary of the method: (§2)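 NCI-60 single-dose screen: cells in RPMI 1640 with 5% FBS and 2 mM L-glutamine, plated at 5000–40,000 cells/well by doubling time, and preincubated 24 h at 37 °C. Compound given at one concentration from DMSO stock. Cells TCA-fixed and SRB-stained, absorbance at 515 nm. Percent growth relative to time-zero and untreated controls; inhibition % = 100 − growth %.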

SMILES | growth at 10 µM [%]
O=C(NCCNc1nccc(-c2c(-c3cccc(O)c3)nc3sccn23)n1)Nc1cccc(C(F)(F)F)c1 | 66.2

What follows are compounds tested on U-251 (assay: Anticancer activity against human U251 cells assessed as cell growth at 10^-5 M after 48 hrs by SRB assay). Settings: U-251, 48 h, read-out: Activity.
Format: functional
Summary of the method: as §2

SMILES | growth at 10 µM [%]
O=C(NCCNc1nccc(-c2c(-c3cccc(O)c3)nc3sccn23)n1)Nc1cccc(C(F)(F)F)c1 | 81.6

Each compound was assayed on LOX IMVI (assay: Anticancer activity against human LOXIMVI cells assessed as cell growth at 10^-5 M after 48 hrs by SRB assay). Settings: read-out: Activity.
Format: functional
Summary of the method: as §1

SMILES | growth at 10 µM [%]
O=C(NCCNc1nccc(-c2c(-c3cccc(O)c3)nc3sccn23)n1)Nc1cccc(C(F)(F)F)c1 | 64.5

These compounds were tested on Malme-3M (assay: Anticancer activity against human MALME-3M cells assessed as cell growth at 10^-5 M after 48 hrs by SRB assay). Settings: read-out: Activity.
Format: functional
Summary of the method: as §1

SMILES | growth at 10 µM [%]
O=C(NCCNc1nccc(-c2c(-c3cccc(O)c3)nc3sccn23)n1)Nc1cccc(C(F)(F)F)c1 | 23.6

Each compound was assayed on SK-MEL-2 (assay: Anticancer activity against human SK-MEL-2 cells assessed as cell growth at 10^-5 M after 48 hrs by SRB assay). Settings: SK-MEL-2, 48 h, read-out: Activity.
Format: functional

SMILES | growth at 10 µM [%]
O=C(NCCNc1nccc(-c2c(-c3cccc(O)c3)nc3sccn23)n1)Nc1cccc(C(F)(F)F)c1 | 54.4

Each compound was assayed on OVCAR-3 (assay: Anticancer activity against human OVCAR3 cells assessed as cell growth at 10^-5 M after 48 hrs by SRB assay). Settings: OVCAR-3, 48 h, read-out: Activity.
Format: functional

SMILES | growth at 10 µM [%]
O=C(NCCNc1nccc(-c2c(-c3cccc(O)c3)nc3sccn23)n1)Nc1cccc(C(F)(F)F)c1 | 76.7

Each compound was assayed on OVCAR-5 (assay: Anticancer activity against human OVCAR5 cells assessed as cell growth at 10^-5 M after 48 hrs by SRB assay). Settings: OVCAR-5, 48 h, read-out: Activity.
Format: functional

SMILES | growth at 10 µM [%]
O=C(NCCNc1nccc(-c2c(-c3cccc(O)c3)nc3sccn23)n1)Nc1cccc(C(F)(F)F)c1 | 117

Each compound was assayed on OVCAR-8 (assay: Anticancer activity against human OVCAR8 cells assessed as cell growth at 10^-5 M after 48 hrs by SRB assay). Settings: OVCAR-8, 48 h, read-out: Activity.
Format: functional

SMILES | growth at 10 µM [%]
O=C(NCCNc1nccc(-c2c(-c3cccc(O)c3)nc3sccn23)n1)Nc1cccc(C(F)(F)F)c1 | 41.1

These compounds were tested on SK-OV-3 (assay: Anticancer activity against human SKOV3 cells assessed as cell growth at 10^-5 M after 48 hrs by SRB assay). Settings: SK-OV-3, 48 h, read-out: Activity.
Format: functional

SMILES | growth at 10 µM [%]
O=C(NCCNc1nccc(-c2c(-c3cccc(O)c3)nc3sccn23)n1)Nc1cccc(C(F)(F)F)c1 | 85

These compounds were tested on 786-0 (assay: Anticancer activity against human 786-0 cells assessed as cell growth at 10^-5 M after 48 hrs by SRB assay). Settings: 786-0, 48 h, read-out: Activity.
Format: functional
Summary of the method: as §1

SMILES | growth at 10 µM [%]
O=C(NCCNc1nccc(-c2c(-c3cccc(O)c3)nc3sccn23)n1)Nc1cccc(C(F)(F)F)c1 | 79.4

Each compound was assayed on A498 (assay: Anticancer activity against human A498 cells assessed as cell growth at 10^-5 M after 48 hrs by SRB assay). Settings: A498, 48 h, read-out: Activity.
Format: functional
Summary of the method: as §1

SMILES | growth at 10 µM [%]
O=C(NCCNc1nccc(-c2c(-c3cccc(O)c3)nc3sccn23)n1)Nc1cccc(C(F)(F)F)c1 | 111

The compounds below were run on ACHN (assay: Anticancer activity against human ACHN cells assessed as cell growth at 10^-5 M after 48 hrs by SRB assay). Settings: read-out: Activity.
Format: functional
Summary of the method: as §1

SMILES | growth at 10 µM [%]
O=C(NCCNc1nccc(-c2c(-c3cccc(O)c3)nc3sccn23)n1)Nc1cccc(C(F)(F)F)c1 | 85.1

The compounds below were run on UO-31 (assay: Anticancer activity against human UO31 cells assessed as cell growth at 10^-5 M after 48 hrs by SRB assay). Settings: UO-31, 48 h, read-out: Activity.
Format: functional
Summary of the method: as §2

SMILES | growth at 10 µM [%]
O=C(NCCNc1nccc(-c2c(-c3cccc(O)c3)nc3sccn23)n1)Nc1cccc(C(F)(F)F)c1 | 75.2

These compounds were tested on DU-145 (assay: Anticancer activity against human DU145 cells assessed as cell growth at 10^-5 M after 48 hrs by SRB assay). Settings: DU-145, 48 h, read-out: Activity.
Format: functional
Summary of the method: as §1

SMILES | growth at 10 µM [%]
O=C(NCCNc1nccc(-c2c(-c3cccc(O)c3)nc3sccn23)n1)Nc1cccc(C(F)(F)F)c1 | 89

Each compound was assayed on MCF7 (assay: Anticancer activity against human MCF7 cells assessed as cell growth at 10^-5 M after 48 hrs by SRB assay). Settings: MCF7, 48 h, read-out: Activity.
Format: functional
Summary of the method: as §1

SMILES | growth at 10 µM [%]
O=C(NCCNc1nccc(-c2c(-c3cccc(O)c3)nc3sccn23)n1)Nc1cccc(C(F)(F)F)c1 | 55.6

These compounds were tested on MDA-MB-231 (assay: Anticancer activity against human MDA-MB-231 cells assessed as cell growth at 10^-5 M after 48 hrs by SRB assay). Settings: MDA-MB-231, 48 h, read-out: Activity.
Format: functional
Summary of the method: as §1

SMILES | growth at 10 µM [%]
O=C(NCCNc1nccc(-c2c(-c3cccc(O)c3)nc3sccn23)n1)Nc1cccc(C(F)(F)F)c1 | 37.7

The compounds below were run on BT-549 (assay: Anticancer activity against human BT549 cells assessed as cell growth at 10^-5 M after 48 hrs by SRB assay). Settings: BT-549, 48 h, read-out: Activity.
Format: functional
Summary of the method: as §1

SMILES | growth at 10 µM [%]
O=C(NCCNc1nccc(-c2c(-c3cccc(O)c3)nc3sccn23)n1)Nc1cccc(C(F)(F)F)c1 | 41.1

These compounds were tested on T47D (assay: Anticancer activity against human T47D cells assessed as cell growth at 10^-5 M after 48 hrs by SRB assay). Settings: read-out: Activity.
Format: functional
Summary of the method: as §2

SMILES | growth at 10 µM [%]
O=C(NCCNc1nccc(-c2c(-c3cccc(O)c3)nc3sccn23)n1)Nc1cccc(C(F)(F)F)c1 | 63.8
